Measured values reported in ChEMBL document CHEMBL5108057, “Development of MAO-A and 5-HT2AR Dual Inhibitors with Improved Antidepressant Activity” (J Med Chem, 2022).
pIC50: −log10 of the molar value. Activity calls are given as the source filed them. No cut-off for these calls is given here.

Columns and labels:
[1] = Toxicity in mouse assessed as toxic effect on liver at 10 to 20 mg/kg by H and E staining based assay; assay type: organism-based; conditions: in vivo, dose 10-20 mg/kg
Method in brief: (§1)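 Mice given compound at 10 or 20 mg/kg, with fluoxetine 20 mg/kg as comparator. Paraffin tissue sections of 4 μm were cut. Staining: hematoxylin 5 min, 75% HCl-ethanol differentiation 30 s, eosin 2 min. Organs (liver, kidney, lung, heart, spleen) examined at ×400; hippocampus (CA1, CA3, DG) at ×200.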

[2] = MRT infinity in Sprague-Dawley rat at 10 mg/kg, IG measured upto 1440 mins by LC-MS/MS analysis; assay type: ADME, organism-based; conditions: in vivo, po
[3] = system: Mus musculus; experiment: Antidepressant activity in reserpine-induced ICR mouse model assessed as improvement in depression like behavior at 10 mg/kg pretreated with reserpine for 3 days followed by compound addition for 1 week by open field test; assay type: functional, organism-based; conditions: time 1.0 weeks
Method in brief: (§2)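 Body weight was recorded daily. OFT: 5 min session scoring distance, speed, rearing and dejection. FST and TST: 6 min, with immobility scored over the last 4 min. Mean ± SD, n = 6; one-way ANOVA and t-test.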

[4] = Tmax in Sprague-Dawley rat at 2 mg/kg, iv measured upto 1440 mins by LC-MS/MS analysis; assay type: ADME, organism-based; conditions: in vivo
[5] = Toxicity in mouse assessed as toxic effect on kidney at 10 to 20 mg/kg by H and E staining based assay; assay type: organism-based; conditions: in vivo, dose 10-20 mg/kg; method in brief: as §1
[6] = Tmax in Sprague-Dawley rat at 10 mg/kg, IG measured upto 1440 mins by LC-MS/MS analysis; assay type: ADME, organism-based; conditions: in vivo, po
[7] = organism: Danio rerio; experiment: Antidepressant activity in reserpine-induced zebrafish AB depression model assessed as decrease in immobility time at 0.1 to 1 uM pretreated for 40 mins with reserpine followed by compound addition and measured for 7 days by open field test; assay type: functional, organism-based; conditions: dose 0.1-1 µM, time 7.0 day
Method in brief: (§3)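 Zebrafish were exposed to 10 mg/L reserpine for 40 min. Compound (0.1, 0.5, 1 μM) or fluoxetine (1 μM) was given 24 h later for 7 days. Fish kept at 28.5 °C on a 14 h light/10 h dark cycle. Open-field and novel tank tests were video-tracked for distance, velocity, immobility and time in the top. Mean ± SD, n = 6.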

[8] = AUC(0 to infinity) in Sprague-Dawley rat at 2 mg/kg, iv measured upto 1440 mins by LC-MS/MS analysis; assay type: ADME, organism-based; parameters: dose 2 mg/kg, time < 1440 min, route iv; conditions: in vivo
[9] = target: T1, Amine oxidase [flavin-containing] A (Homo sapiens, UniProt P21397); experiment: Inhibition of MAO-A (unknown origin) using p-tyramine as substrate preincubated for 15 mins followed by substrate addition and measured after 15 mins by Amplex red fluorescence based microplate reader assay
T1 sequence (P21397 whole entry): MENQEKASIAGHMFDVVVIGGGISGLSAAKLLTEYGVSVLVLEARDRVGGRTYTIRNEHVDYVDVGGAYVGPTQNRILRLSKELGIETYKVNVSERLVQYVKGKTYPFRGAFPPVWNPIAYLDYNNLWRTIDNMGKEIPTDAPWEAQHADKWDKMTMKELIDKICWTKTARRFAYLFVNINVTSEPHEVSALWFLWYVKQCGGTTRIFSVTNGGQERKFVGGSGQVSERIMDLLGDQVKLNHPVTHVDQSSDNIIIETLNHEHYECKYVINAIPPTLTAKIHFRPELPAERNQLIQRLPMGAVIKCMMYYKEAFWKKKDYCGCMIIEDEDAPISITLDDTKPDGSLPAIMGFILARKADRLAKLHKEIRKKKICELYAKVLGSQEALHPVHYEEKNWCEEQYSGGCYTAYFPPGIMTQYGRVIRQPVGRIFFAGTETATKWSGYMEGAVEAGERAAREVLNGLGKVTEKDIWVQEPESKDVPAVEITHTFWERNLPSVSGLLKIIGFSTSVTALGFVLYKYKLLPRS

[10] = system: PC-12; experiment: Neurocytoprotective activity against CORT-induced damage in rat PC-12 cells at 0.5 to 4 uM measured after 24 hrs by MTT assay; assay type: functional, cell-based; conditions: dose 0.5-4 µM
Method in brief: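 PC12 cells seeded at 5 × 10^4 cells/mL for 24 h. Medium was then replaced with compound (0.5–4.0 μM) plus 500 μM CORT (DMSO <1%) for 24 h. Viability was measured by MTT relative to the CORT model group.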

[11] = Half life in Sprague-Dawley rat at 10 mg/kg, IG measured upto 1440 mins by LC-MS/MS analysis; assay type: ADME, organism-based; conditions: in vivo, po
[12] = organism: Danio rerio; experiment: Antidepressant activity in reserpine-induced zebrafish AB depression model assessed as improved locomotion at 0.1 to 1 uM pretreated for 40 mins with reserpine followed by compound addition and measured for 7 days by novel tank test; assay type: functional, organism-based; conditions: dose 0.1-1 µM, time 7.0 day; method in brief: as §3
[13] = system: Mus musculus; experiment: Antidepressant activity in chronic unpredictable mild stress ICR mouse model assessed as reduction in depression-like behavior at 10 mg/kg administered for 2 weeks by open field test; assay type: functional, organism-based
Method in brief: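 ICR mice received CUMS for 4 weeks: 11 stressors given randomly twice daily, 42 days in total. OFT: 5 min session scoring distance, speed, rearing and dejection. FST/TST: 6 min, with immobility scored over the last 4 min. Sucrose preference test was also run. Mean ± SD, n = 6.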

[14] = system: Mus musculus; experiment: Antidepressant activity in reserpine-induced ICR mouse model assessed as increase in movement speed at 10 to 20 mg/kg pretreated with reserpine for 3 days followed by compound addition for 1 week by open field test; assay type: functional, organism-based; conditions: dose 10-20 mg/kg, time 1.0 weeks; method in brief: as §2
[15] = target: T2, Amine oxidase [flavin-containing] B (Homo sapiens, UniProt P27338); experiment: Inhibition of MAO-B (unknown origin) using p-tyramine as substrate preincubated for 15 mins followed by substrate addition and measured after 15 mins by Amplex red fluorescence based microplate reader assay
T2 sequence (P27338 whole entry): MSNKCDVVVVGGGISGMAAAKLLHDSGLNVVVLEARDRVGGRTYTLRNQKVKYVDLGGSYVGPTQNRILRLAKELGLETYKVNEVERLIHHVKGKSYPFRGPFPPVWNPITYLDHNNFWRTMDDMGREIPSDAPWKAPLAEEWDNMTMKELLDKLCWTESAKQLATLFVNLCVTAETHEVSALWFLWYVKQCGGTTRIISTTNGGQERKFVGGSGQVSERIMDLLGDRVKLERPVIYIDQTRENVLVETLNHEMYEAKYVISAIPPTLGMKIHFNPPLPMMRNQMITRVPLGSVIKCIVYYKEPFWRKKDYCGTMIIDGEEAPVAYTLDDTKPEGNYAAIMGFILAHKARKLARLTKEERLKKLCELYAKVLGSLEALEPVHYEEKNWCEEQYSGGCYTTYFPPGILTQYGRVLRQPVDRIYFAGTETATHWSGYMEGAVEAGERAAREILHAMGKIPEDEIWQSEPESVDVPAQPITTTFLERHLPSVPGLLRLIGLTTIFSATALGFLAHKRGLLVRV

[16] = AUC(0 to 24 hrs) in Sprague-Dawley rat at 2 mg/kg, iv measured upto 1440 mins by LC-MS/MS analysis; assay type: ADME, organism-based; parameters: dose 2 mg/kg, time < 1440 min, route iv; conditions: in vivo
[17] = system: Mus musculus; experiment: Antidepressant activity in reserpine-induced ICR mouse model assessed as decrease in number of dejection at 10 to 20 mg/kg pretreated with reserpine for 3 days followed by compound addition on day 4 to 10 by open field test; assay type: functional, organism-based; conditions: dose 10-20 mg/kg, time 6.0 day; method in brief: as §2

MRT inf [2]: 4.94 h | Tmax [4]: 4.8 min | Tmax [6]: 1.33 h | AUC(0-inf) [8]: 2320 ng·h/mL | pIC50 [9]: 8.40 | half-life [11]: 5.22 h | pIC50 [15]: 5.98 | AUC(0-t) at 24 h [16]: 2230 ng·h/mL
SMILES: O=C1c2ccccc2-c2nccc3cc(OCCCCCN4CCN(c5ccccc5F)CC4)cc1c23
Activity [1]: Non-Toxic | Activity [3]: Active | Activity [5]: Non-Toxic | Activity [7]: Active | Activity [10]: Active | Activity [12]: Active | Activity [13]: Active | Activity [14]: Active | Activity [17]: Active
